Measurements published in ChEMBL document CHEMBL6071188, “Synthesis and In Vivo Profiling of Desymmetrized Antimalarial Trioxolanes with Diverse Carbamate Side Chains” (ACS Med Chem Lett, 2024).
In brackets after ≈: the same amount, converted by molar mass.

Columns and labels:
[1] = Metabolic stability in human liver microsomes assessed as intrinsic clearance; type: ADME, Microsome; details: for microsomal intrinsic clearance: microsomes; for microsomal CLint: liver microsomes, read-out: CLH
[2] = system: Plasmodium berghei; assay: Antiplasmodial activity against Plasmodium berghei infected in female Swiss Webster mouse model assessed as survival at 10 mg/kg, po administered once daily for 2 days and measured upto 30 days; type: functional; details: time 30 day
Method in brief: (§1)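 Female Swiss Webster mice (~20 g) infected ip with 10^6 P. berghei-infected erythrocytes from a donor mouse. Dosing by oral gavage once daily for 1–2 days starting 1 h post-inoculation, in 10% DMSO/50% PEG400/40% of 20% HP-β-CD in water. Five mice per arm. Daily Giemsa smears from day 7, counting infected cells per 1000 erythrocytes. Body weight tracked. Euthanasia at >50% parasitemia or >15% weight loss. Followed to day 30; cure means no parasitemia at day 30. Survival reported as the day of the longest-surviving mouse.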

[3] = Solubility of the compound in PBS buffer at pH 7.4; type: physicochemical
[4] = Toxicity in female Swiss Webster mouse infected with Plasmodium berghei assessed as drug tolerance at 10 mg/kg, po administered once daily for 2 days and measured upto 30 days; type: organism-based; details: in vivo, 720 h, time 30 day; method in brief: as §1
[5] = system: Plasmodium berghei; assay: Antiplasmodial activity against Plasmodium berghei infected in female Swiss Webster mouse model assessed as survival at 20 mg/kg, po administered once daily for 1 day
[6] = Toxicity in female Swiss Webster mouse infected with Plasmodium berghei assessed as drug tolerance at 20 mg/kg, […]; type: organism-based; details: in vivo, po
[7] = system: Plasmodium berghei; assay: Antiplasmodial activity against Plasmodium berghei infected in female Swiss Webster mouse model assessed as cure rate at 40 mg/kg, po measured upto 30 days relative to control; type: functional; details: time <= 30 day

Row | SMILES | microsomal intrinsic clearance [1] [µL/min/mg] | Survival [2] [days] | solubility kinetic [3] [µM] | Activity [4] | also measured
1 | NC1(CNC(=O)O[C@H]2CCC[C@@]3(C2)OOC2(O3)C3CC4CC(C3)CC2C4)CCC1 (some centres undefined) | 24.9 | 13 | 162 (≈ 65.9 µg/mL) | – | –
2 | O=C(O[C@@H]1CCC[C@]2(C1)OOC1(O2)C2CC3CC(C2)CC1C3)N1CC(O)(C(F)(F)F)C1 (some centres undefined) | 234 | 9 | 24.8 (≈ 11.1 µg/mL) | Non-Toxic | –
3 | N[C@H]1CC[C@H](NC(=O)O[C@H]2CCC[C@@]3(C2)OOC2(O3)C3CC4CC(C3)CC2C4)CC1 (some centres undefined) | 28.2 | – | – | – | –
4 | CN1CCN(C(=O)O[C@H]2CCC[C@@]3(C2)OOC2(O3)C3CC4CC(C3)CC2C4)CC1 (some centres undefined) | – | – | 109 (≈ 44.3 µg/mL) | – | –
5 | CC(C)C1(O)CN(C(=O)O[C@H]2CCC[C@@]3(C2)OOC2(O3)C3CC4CC(C3)CC2C4)C1 (some centres undefined) | 657 | – | 15.1 (≈ 6.37 µg/mL) | – | –
6 | CCCC1(O)CN(C(=O)O[C@@H]2CCC[C@]3(C2)OOC2(O3)C3CC4CC(C3)CC2C4)C1 (some centres undefined) | 579 | – | 16.1 (≈ 6.79 µg/mL) | – | –
7 | CC(C)(CN)CNC(=O)O[C@@H]1CCC[C@]2(C1)OOC1(O2)C2CC3CC(C2)CC1C3 (some centres undefined) | – | – | – | – | microsomal CLint [1]: 14.3 µL/min/mg
8 | C[S+]([O-])C1CN(C(=O)O[C@H]2CCC[C@@]3(C2)OOC2(O3)C3CC4CC(C3)CC2C4)C1 (some centres undefined) | 750 | – | 184 (≈ 78.3 µg/mL) | – | –
9 | NC1CCN(C(=O)O[C@H]2CCC[C@@]3(C2)OOC2(O3)C3CC4CC(C3)CC2C4)CC1 (some centres undefined) | – | 11 | 118 (≈ 48 µg/mL) | Non-Toxic | microsomal CLint [1]: 11.8 µL/min/mg; Survival [5]: 9 days; Activity [6]: Non-Toxic
10 | CS(=N)(=O)C1CN(C(=O)O[C@H]2CCC[C@@]3(C2)OOC2(O3)C3CC4CC(C3)CC2C4)C1 (some centres undefined) | 431 | – | 142 (≈ 62.6 µg/mL) | – | –
11 | C[S+]([O-])C1CN(C(=O)O[C@@H]2CCC[C@]3(C2)OOC2(O3)C3CC4CC(C3)CC2C4)C1 (some centres undefined) | 516 | – | 138 (≈ 58.7 µg/mL) | – | –
12 | CC(C)(CN)CNC(=O)O[C@H]1CCC[C@@]2(C1)OOC1(O2)C2CC3CC(C2)CC1C3 (some centres undefined) | – | – | 164 (≈ 67 µg/mL) | – | microsomal CLint [1]: 21.4 µL/min/mg
13 | NCC1CCN(C(=O)O[C@@H]2CCC[C@]3(C2)OOC2(O3)C3CC4CC(C3)CC2C4)CC1 (some centres undefined) | – | – | – | – | Activity [7]: 20%
14 | CS(=N)(=O)C1CN(C(=O)O[C@@H]2CCC[C@]3(C2)OOC2(O3)C3CC4CC(C3)CC2C4)C1 (some centres undefined) | 234 | – | 268 (≈ 118 µg/mL) | – | –
15 | NC1(CNC(=O)O[C@H]2CCC[C@@]3(C2)OOC2(O3)C3CC4CC(C3)CC2C4)CCCC1 (some centres undefined) | 25.3 | 14 | 13.4 (≈ 5.64 µg/mL) | Non-Toxic | –
16 | N=S(=O)(CCNC(=O)O[C@H]1CCC[C@@]2(C1)OOC1(O2)C2CC3CC(C2)CC1C3)C1CC1 (some centres undefined) | 450 | 6 | 234 (≈ 106 µg/mL) | Non-Toxic | –
17 | CS(=O)(=O)C1CN(C(=O)O[C@H]2CCC[C@@]3(C2)OOC2(O3)C3CC4CC(C3)CC2C4)C1 (some centres undefined) | 851 | – | 81.1 (≈ 35.8 µg/mL) | – | –
18 | N[C@@H]1CCCN(C(=O)O[C@H]2CCC[C@@]3(C2)OOC2(O3)C3CC4CC(C3)CC2C4)C1 (some centres undefined) | 52.7 | – | 129 (≈ 52.4 µg/mL) | – | –
19 | CS(=N)(=O)CCNC(=O)O[C@H]1CCC[C@@]2(C1)OOC1(O2)C2CC3CC(C2)CC1C3 (some centres undefined) | 319 | – | 129 (≈ 55.3 µg/mL) | – | –
20 | NCC1CCN(C(=O)O[C@H]2CCC[C@@]3(C2)OOC2(O3)C3CC4CC(C3)CC2C4)CC1 (some centres undefined) | 69.6 | – | 112 (≈ 47.1 µg/mL) | – | –
21 | O=C(O[C@H]1CCC[C@@]2(C1)OOC1(O2)C2CC3CC(C2)CC1C3)N1CCNCC1 (some centres undefined) | 120 | – | 167 (≈ 65.5 µg/mL) | – | –
22 | O=C(NCC1(O)COC1)O[C@@H]1CCC[C@]2(C1)OOC1(O2)C2CC3CC(C2)CC1C3 (some centres undefined) | 76.2 | 6 | – | Non-Toxic | –
23 | N[C@@H]1CCN(C(=O)O[C@H]2CCC[C@@]3(C2)OOC2(O3)C3CC4CC(C3)CC2C4)C1 (some centres undefined) | 58.7 | – | – | – | –

Row | SMILES | microsomal intrinsic clearance [1] [µL/min/mg] | Survival [2] [days] | solubility kinetic [3] [µM] | Activity [4] | also measured
24 | NC1(CNC(=O)O[C@@H]2CCC[C@]3(C2)OOC2(O3)C3CC4CC(C3)CC2C4)CCCC1 (some centres undefined) | 29.9 | 11 | 162 (≈ 68.1 µg/mL) | Non-Toxic | –
25 | NCCC1CCN(C(=O)O[C@H]2CCC[C@@]3(C2)OOC2(O3)C3CC4CC(C3)CC2C4)CC1 (some centres undefined) | 92.7 | – | 117 (≈ 50.8 µg/mL) | – | –
26 | NC1(CNC(=O)O[C@H]2CCC[C@@]3(C2)OOC2(O3)C3CC4CC(C3)CC2C4)COC1 (some centres undefined) | 135 | 9 | 87.7 (≈ 35.8 µg/mL) | Non-Toxic | –
27 | O=C(O[C@H]1CCC[C@@]2(C1)OOC1(O2)C2CC3CC(C2)CC1C3)N1CC(O)(C(F)(F)F)C1 (some centres undefined) | 211 | – | 10.8 (≈ 4.83 µg/mL) | – | –
28 | NC1(CNC(=O)O[C@@H]2CCC[C@]3(C2)OOC2(O3)C3CC4CC(C3)CC2C4)CCC1 (some centres undefined) | 37.4 | 13 | 142 (≈ 57.7 µg/mL) | Non-Toxic | –
29 | CC1(O)CN(C(=O)O[C@@H]2CCC[C@]3(C2)OOC2(O3)C3CC4CC(C3)CC2C4)C1 (some centres undefined) | – | 7 | 71.4 (≈ 28.1 µg/mL) | Non-Toxic | –
30 | O=C(NCC1(O)COC1)O[C@H]1CCC[C@@]2(C1)OOC1(O2)C2CC3CC(C2)CC1C3 (some centres undefined) | 333 | 6 | 112 (≈ 45.9 µg/mL) | Non-Toxic | –
31 | N=S(=O)(CCNC(=O)O[C@@H]1CCC[C@]2(C1)OOC1(O2)C2CC3CC(C2)CC1C3)C1CC1 (some centres undefined) | 435 | – | 79.3 (≈ 36 µg/mL) | – | –
32 | CS(=O)(=O)C1CN(C(=O)O[C@@H]2CCC[C@]3(C2)OOC2(O3)C3CC4CC(C3)CC2C4)C1 (some centres undefined) | 526 | – | 66.7 (≈ 29.5 µg/mL) | – | –
33 | CC1(O)CN(C(=O)O[C@H]2CCC[C@@]3(C2)OOC2(O3)C3CC4CC(C3)CC2C4)C1 (some centres undefined) | – | 4 | 137 (≈ 53.9 µg/mL) | Non-Toxic | –
34 | CC(C)C1(O)CN(C(=O)O[C@@H]2CCC[C@]3(C2)OOC2(O3)C3CC4CC(C3)CC2C4)C1 (some centres undefined) | 392 | – | 15.9 (≈ 6.7 µg/mL) | – | –
35 | NC1CN(C(=O)O[C@H]2CCC[C@@]3(C2)OOC2(O3)C3CC4CC(C3)CC2C4)C1 (some centres undefined) | < 11.6 | – | 101 (≈ 38.2 µg/mL) | – | Survival [5]: 5 days; Activity [6]: Non-Toxic
36 | CCC1(O)CN(C(=O)O[C@H]2CCC[C@@]3(C2)OOC2(O3)C3CC4CC(C3)CC2C4)C1 (some centres undefined) | 638 | – | 41.5 (≈ 16.9 µg/mL) | – | –
37 | CCCC1(O)CN(C(=O)O[C@H]2CCC[C@@]3(C2)OOC2(O3)C3CC4CC(C3)CC2C4)C1 (some centres undefined) | 683 | – | 18.2 (≈ 7.67 µg/mL) | – | –
38 | N[C@@H]1CCN(C(=O)O[C@@H]2CCC[C@]3(C2)OOC2(O3)C3CC4CC(C3)CC2C4)C1 (some centres undefined) | 45.8 | – | 167 (≈ 65.5 µg/mL) | – | Activity [7]: 20%
39 | O=C(O[C@@H]1CCC[C@]2(C1)OOC1(O2)C2CC3CC(C2)CC1C3)N1CCNCC1 (some centres undefined) | – | – | 144 (≈ 56.5 µg/mL) | – | microsomal CLint [1]: 39.4 µL/min/mg
40 | N[C@@H]1CCCN(C(=O)O[C@@H]2CCC[C@]3(C2)OOC2(O3)C3CC4CC(C3)CC2C4)C1 (some centres undefined) | 43.7 | 12 | 74.9 (≈ 30.4 µg/mL) | Non-Toxic | –
41 | CCC1(O)CN(C(=O)O[C@@H]2CCC[C@]3(C2)OOC2(O3)C3CC4CC(C3)CC2C4)C1 (some centres undefined) | 480 | – | 58.7 (≈ 23.9 µg/mL) | – | –
42 | NCCC1CCN(C(=O)O[C@@H]2CCC[C@]3(C2)OOC2(O3)C3CC4CC(C3)CC2C4)CC1 (some centres undefined) | – | – | – | – | Activity [7]: 20%
43 | CS(=N)(=O)CCNC(=O)O[C@@H]1CCC[C@]2(C1)OOC1(O2)C2CC3CC(C2)CC1C3 (some centres undefined) | 243 | – | 128 (≈ 54.9 µg/mL) | – | –
44 | NC1(CNC(=O)O[C@H]2CCC[C@@]3(C2)OOC2(O3)C3CC4CC(C3)CC2C4)CC1 (some centres undefined) | 37.4 | 11 | 143 (≈ 56.1 µg/mL) | Non-Toxic | Survival [5]: 11 days; Activity [6]: Non-Toxic
45 | NC1(CNC(=O)O[C@@H]2CCC[C@]3(C2)OOC2(O3)C3CC4CC(C3)CC2C4)COC1 (some centres undefined) | 23.4 | 8 | 122 (≈ 49.8 µg/mL) | Non-Toxic | Survival [5]: 7 days; Activity [6]: Non-Toxic
